The term IC50 denotes the midpoint of a concentration-inhibition curve. The term EC50 denotes the concentration at which the effect is half-maximal.

16 molecules from ChEMBL document CHEMBL1155202, “Synthesis and anticancer activity of novel 3,4-diarylthiazol-2(3H)-ones (imines)” (Bioorg Med Chem Lett, 2009) can be followed below.

The test system of one test is CCRF-CEM. The test can be described thus: Anticancer activity against human CCRF-CEM cells after 72 hrs. The class given is functional, cell-based. In outline:
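CEM human leukemia cells were exposed to compounds. IC50 was defined as the concentration required to inhibit 50% of cell proliferation.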

Test [1] relates to HepG2. The test can be described thus: Cell cycle arrest in human HepG2 cells assessed as increase in G2/M phase cells after 20 hrs by flow cytometry using propidium iodide staining. It counts as functional, cell-based. As to conditions: for EC50: HepG2, 20 h. The gist of the method:
(§1)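 HepG2 cells were left untreated or treated with compounds across a dose range for 20 h at 37 °C. CA-4 served as positive control. Cell-cycle phase distribution (G1, S, G2/M fractions) was then analysed by flow cytometry.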
(In general: In flow cytometry, cells or beads pass a laser one at a time.)

The test system of a further test is MCF7. The test can be described thus: Anticancer activity against human MCF7 cells after 72 hrs. The class given is functional, cell-based. Conditions: MCF7, 72 h. In outline: (§2)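 Solid human tumour lines (liver Bel-7402, HepG2, SMMC-7721; breast MCF-7; pancreatic SW-1990; colon HCT116) were exposed to compounds. IC50 was taken as the concentration inhibiting 50% of cell proliferation. CA-4 served as positive control.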

For the next test, the system named is SMMC-7721. The test can be described thus: Anticancer activity against human SMMC7721 cells after 72 hrs. It counts as functional, cell-based. Conditions: SMMC-7721, 72 h. In outline:
as §2

The test system of another test is SW1990. The test can be described thus: Anticancer activity against human SW1990 cells after 72 hrs. It counts as functional, cell-based. As to conditions: SW1990, 72 h. In outline: as §2
The subject of a further test is HCT-116. The test can be described thus: Anticancer activity against human HCT116 cells after 72 hrs. The class given is functional, cell-based. As to conditions: HCT-116, 72 h. The gist of the method: as §2
Test [2] deals with HepG2. The test can be described thus: Anticancer activity against human HepG2 cells after 72 hrs. Conditions: HepG2, 72 h. The class given is functional, cell-based. In outline: as §2
The test system of the next test is Bel-7402. The test can be described thus: Anticancer activity against human Bel7402 cells after 72 hrs. The class given is functional, cell-based. Conditions: Bel-7402, 72 h. The gist of the method: as §2
Test [3] relates to HepG2. The test can be described thus: Cell cycle arrest in human HepG2 cells assessed as decrease in S phase cells after 20 hrs by flow cytometry using propidium iodide staining. The class given is functional, cell-based. In outline: as §1
For test [4], the system named is HepG2. The test can be described thus: Ratio of Compound EC50 to Combrestatin A4 EC50 for cell cycle arrest in human HepG2 cells assessed as increase in G2/M phase cells after 20 hrs by flow cytometry using propidium iodide staining. The class given is functional.
Test [5] concerns HepG2. The test can be described thus: Cell cycle arrest in human HepG2 cells assessed as decrease in G1 phase cells after 20 hrs by flow cytometry using propidium iodide staining. It counts as functional, cell-based. The gist of the method: as §1

Bounds are passed on as bounds.

`COc1ccc(-n2c(-c3cc(OC)c(OC)c(OC)c3)csc2=O)cc1[N+](=O)[O-]` came in with an IC50 in the test on CCRF-CEM of 2.7 µM.
Same read-out and setting: next, `COc1ccc(-n2c(-c3cc(OC)c(OC)c(OC)c3)csc2=N)cc1`: 13.2 µM; `COc1ccc(-c2csc(=O)n2-c2cc(OC)c(OC)c(OC)c2)cc1`: 1.8 µM.
The same measure, in the same setting: next, `COc1ccc(-c2csc(=N)n2-c2ccc(OC)cc2)cc1`: more than 20 µM.
On the same count and under the same terms, next, `COc1ccc(-n2c(-c3cc(OC)c(OC)c(OC)c3)c(Cl)sc2=O)cc1`: 13.8 µM; `COc1ccc(-c2c(Cl)sc(=O)n2-c2cc(OC)c(OC)c(OC)c2)cc1[N+](=O)[O-]`: 7.5 µM; `COc1ccc(-c2csc(=O)n2-c2cc(OC)c(OC)c(OC)c2)cc1[N+](=O)[O-]`: 8.2 µM.
`COc1ccc(-n2c(-c3cc(OC)c(OC)c(OC)c3)c(Cl)sc2=O)cc1[N+](=O)[O-]` came in with an IC50 with CCRF-CEM of more than 20 µM.
Still for that read-out and setting: with `COc1ccc(-c2c(Cl)sc(=O)n2-c2cc(OC)c(OC)c(OC)c2)cc1` the figure was more than 20 µM.
Take `COc1ccc(/C=C\c2cc(OC)c(OC)c(OC)c2)cc1O` [COMBRETASTATIN A4]: the EC50 in the test on HepG2 [1] is less than 0.03 µM. In addition, the IC50 is 0.002 µM with CCRF-CEM; 0.03 µM with MCF7; 0.29 µM in the test on SMMC-7721; 0.25 µM with SW1990; 0.006 µM in the test with HCT-116; 0.006 µM in the test on HepG2 [2]. 1.72 µM corresponded to half-maximal inhibition in the test on Bel-7402 (IC50).
`COc1ccc(-n2c(-c3cc(OC)c(OC)c(OC)c3)csc2=O)cc1` registered an IC50 with CCRF-CEM of 14.9 µM.
Turning to `COc1ccc(-c2c(Cl)sc(=O)n2-c2cc(OC)c(OC)c(OC)c2)cc1N`, the EC50 with HepG2 [1] is more than 250 µM. In addition, the IC50 in the test with CCRF-CEM was 0.12 µM; with MCF7, 52.5 µM; with SMMC-7721, 118 µM; in the test with SW1990 it was 56.7 µM; in the test with HCT-116 it was 85.1 µM; in the test with HepG2 [2], 96 µM. Further, the IC50 in the test with Bel-7402 turned out to be 23.4 µM.
With `COc1ccc(-c2csc(=O)n2-c2cc(OC)c(OC)c(OC)c2)cc1N`, the Activity entry with HepG2 [1], in the test with HepG2 [3] and in the test with HepG2 [5] was “Dose-dependent effect” in each case. For the same molecule, the EC50 in the test on HepG2 [1] was determined as 3.89 µM. Moreover, the “Ratio EC50” value with HepG2 [4] amounted to 130. Further, the IC50 in the test with CCRF-CEM amounted to 0.24 µM; with MCF7 it was 4.4 µM; in the test with SMMC-7721, 7.4 µM; with SW1990, 20.3 µM; with HCT-116, 3.4 µM; in the test on HepG2 [2], 4.5 µM. In the test on Bel-7402, this molecule came in with an IC50 of 3.3 µM.
With `COc1ccc(-n2c(-c3cc(OC)c(OC)c(OC)c3)c(Cl)sc2=O)cc1N`, half-maximal inhibition with CCRF-CEM (IC50) was put at 16.2 µM.
Same read-out and setting: next, `COc1ccc(-n2c(-c3cc(OC)c(OC)c(OC)c3)csc2=O)cc1N`: 10.1 µM; `COc1ccc(-c2csc(=N)n2-c2cc(OC)c(OC)c(OC)c2)cc1`: 1.5 µM.
